Drawing on ChEMBL document CHEMBL4251739, “Rhodanine as a Potent Scaffold for the Development of Broad-Spectrum Metallo-β-lactamase Inhibitors” (ACS Med Chem Lett, 2018), this text covers IC50, inhibition and MIC for eleven compounds.

Assay [1] is described as follows: Inhibition of bacterial NDM1 expressed in Escherichia coli BL21(DE3) using cefazolin as substrate by spectrometric method. More on the design: species or system Bacteria. Put shortly:
(§1)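 Purified enzymes, overexpressed and purified by earlier methods, assayed under steady-state conditions by UV spectrometry in 50 mM Tris, pH 7.0. Substrate for NDM-1, VIM-2 and L1 was cefazolin (50 µM), read at 262 nm. Substrate for ImiS was imipenem (60 µM), read at 300 nm. Inhibitor varied 0–50 µM; IC50 is the concentration giving 50% loss of activity.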

A short description of assay [2]: Inhibition of bacterial VIM2 expressed in Escherichia coli BL21(DE3) using cefazolin as substrate by spectrometric method. More on the design: species or system Bacteria. Summed up:
as §1

In assay [3] the test system is Bacteria. Kind of assay: Inhibition of bacterial ImiS expressed in Escherichia coli BL21(DE3) at 50 uM using imipenem as substrate by spectrometric method relative to control.
Assay [4] in a line: Inhibition of bacterial L1 expressed in Escherichia coli BL21(DE3) using cefazolin as substrate by spectrometric method. More on the design: species or system Bacteria. Summed up:
as §1

For assay [5], the system named is Bacteria. The assay is described as follows: Inhibition of bacterial NDM1 expressed in Escherichia coli DH10B assessed as potentiation of cefazolin-induced antibacterial activity by measuring cefazolin MIC at 32 ug/ml after 16 hrs by broth micro-dilution method (reference value: 8 ug/ml). (Dilution methods test growth across graded concentrations, often in twofold steps.)

For assay [6], the system named is Bacteria. The assay is described as follows: Inhibition of bacterial VIM2 expressed in Escherichia coli DH10B assessed as potentiation of cefazolin-induced antibacterial activity by measuring cefazolin MIC at 32 ug/ml after 16 hrs by broth micro-dilution method (reference value: 512 ug/ml).
For assay [7], the system named is Bacteria. The assay is described as follows: Inhibition of bacterial ImiS expressed in Escherichia coli DH10B assessed as potentiation of imipenem-induced antibacterial activity by measuring imipenem MIC at 32 ug/ml after 16 hrs by broth micro-dilution method (reference value: 2 ug/ml).
For assay [8], the system named is Bacteria. The assay is described as follows: Inhibition of bacterial L1 expressed in Escherichia coli DH10B assessed as potentiation of cefazolin-induced antibacterial activity by measuring cefazolin MIC at 32 ug/ml after 16 hrs by broth micro-dilution method (reference value: 32 ug/ml). Summed up: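 Dose-dependent cefazolin MIC assay against E. coli DH10B expressing L1 from a pBCSK plasmid, with varied inhibitor doses up to 256 µg/mL. Fold decrease in MIC was taken relative to cefazolin alone. Medium pH was monitored during the assay.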

The test system of assay [9] is Bacteria. The assay is described as follows: Inhibition of bacterial VIM2 expressed in Escherichia coli BL21(DE3) at 50 uM using cefazolin as substrate by spectrometric method relative to control.
Assay [10] deals with Bacteria. The assay is described as follows: Inhibition of bacterial NDM1 expressed in Escherichia coli BL21(DE3) at 50 uM using cefazolin as substrate by spectrometric method relative to control.
Assay [11] can be described thus: Inhibition of bacterial ImiS expressed in Escherichia coli BL21(DE3) using imipenem as substrate by spectrometric method. More on the design: species or system Bacteria. Summed up:
as §1

Usually IC50 stands for the concentration that inhibits the measured activity by half. Read a high IC50 as a need for much substance. The term inhibition denotes the percentage by which the read-out fell short of the control. A lower inhibition goes with little suppression.

Turning to `O=C(O)CN1C(=O)/C(=C/c2ccc(Cl)cc2Cl)SC1=S`, the figures for the IC50 in [1], in [2] and in assay [4] were 21.5 µM, 25.1 µM and 0.08 µM, respectively. The inhibition in the assay with Bacteria [3] was below 50%. The MIC worked out at 4 µg/mL in the assay with Bacteria [5], 256 µg/mL with Bacteria [6], 4 µg/mL in the assay with Bacteria [7] and 16 µg/mL with Bacteria [8].

`O=C(O)CN1C(=O)/C(=C/c2ccc(F)cc2)SC1=S`: the figures for the IC50 in [1], in [2] and in assay [4] were 15.4 µM, 14.4 µM and 0.2 µM, respectively. In the assay on Bacteria [3], this compound had an inhibition below 50%. Besides, the MIC with Bacteria [5] was 4 µg/mL; with Bacteria [6] it was 256 µg/mL; with Bacteria [7], 2 µg/mL; with Bacteria [8] it was 8 µg/mL.

Regarding `O=C(O)CN1C(=O)/C(=C/c2ccco2)SC1=S`, the values for the IC50 in assay [1] and in assay [4] were 47 µM and 1.7 µM, respectively. For the same compound, the inhibition in the assay with Bacteria [3] and with Bacteria [9] was below 50% throughout. The MIC worked out at 8 µg/mL in the assay on Bacteria [5], 512 µg/mL in the assay with Bacteria [6], 2 µg/mL in the assay with Bacteria [7] and 8 µg/mL with Bacteria [8].

Regarding `O=C(O)c1ccc(N2C(=O)/C(=C/c3cccs3)SC2=S)cc1`, the IC50 in assay [1] was 14.3 µM; in assay [4], 0.59 µM. For the same compound, the inhibition in the assay with Bacteria [3] and in the assay with Bacteria [9] was below 50% in each case. In addition, the MIC in the assay on Bacteria [5] was 4 µg/mL; in the assay with Bacteria [6], 512 µg/mL; in the assay with Bacteria [7] it was 1 µg/mL; in the assay on Bacteria [8], 8 µg/mL.

Consider `O=C(O)CN1C(=O)/C(=C/c2cccc3ccccc23)SC1=S`, for which the IC50 came to 27.9 µM in [2] and 0.28 µM in [4]. For the same compound, the inhibition with Bacteria [3] and with Bacteria [10] was below 50% in each case. The MIC in the assay on Bacteria [5] was determined as 8 µg/mL; in the assay on Bacteria [6], 512 µg/mL; in the assay on Bacteria [7] it was 1 µg/mL; in the assay with Bacteria [8], 8 µg/mL.

For `O=C(O)CN1C(=O)/C(=C/c2ccc(Cl)cc2)SC1=S`, the IC50 was determined as 15.3 µM in assay [2] and 0.22 µM in assay [4]. The inhibition in the assay on Bacteria [3] and in the assay with Bacteria [10] was below 50% each time. The MIC was 8 µg/mL in the assay with Bacteria [5], 512 µg/mL in the assay with Bacteria [6], 2 µg/mL in the assay on Bacteria [7] and 8 µg/mL with Bacteria [8].

Take `O=C(O)c1ccc(N2C(=O)/C(=C/c3ccco3)SC2=S)cc1`: the IC50 stood at 0.69 µM in [1] and 0.18 µM in [4]. The inhibition with Bacteria [3] and in the assay on Bacteria [9] was below 50% each time. Besides, the MIC was 4 µg/mL in the assay with Bacteria [5], 512 µg/mL in the assay on Bacteria [6], 1 µg/mL with Bacteria [7] and 8 µg/mL in the assay with Bacteria [8].

With `COc1ccc(/C=C(\S)C(=O)O)cc1`, the IC50 in assay [2] amounted to 4.7 µM; in [4], 0.32 µM. In addition, the inhibition with Bacteria [3] and in the assay with Bacteria [10] was below 50% throughout. Also, the MIC in the assay on Bacteria [5] was determined as 16 µg/mL; with Bacteria [6], 256 µg/mL; in the assay with Bacteria [7], 2 µg/mL; with Bacteria [8], 16 µg/mL.

Take `O=C(O)CN1C(=O)/C(=C/c2ccc(C(F)(F)F)cc2)SC1=S`: the IC50 was determined as 14.3 µM in [1], 12.7 µM in assay [2] and 0.11 µM in assay [4]. The compound further displayed an inhibition with Bacteria [3] below 50%. The MIC was found to be 4 µg/mL in the assay with Bacteria [5], 256 µg/mL in the assay on Bacteria [6], 1 µg/mL with Bacteria [7] and 8 µg/mL in the assay on Bacteria [8].

In the case of `COc1ccc(/C=C2\SC(=S)N(CC(=O)O)C2=O)cc1`, the figures for the IC50 in assay [1] and in assay [4] were 25.1 µM and 0.6 µM, respectively. Also, the inhibition in the assay on Bacteria [3] and in the assay on Bacteria [9] was below 50% throughout. The MIC in the assay on Bacteria [5] amounted to 4 µg/mL; in the assay with Bacteria [6] it was 512 µg/mL; with Bacteria [7] it was 2 µg/mL; in the assay on Bacteria [8], 8 µg/mL.

Regarding `O=C(O)c1ccc(N2C(=O)/C(=C/c3ccc(F)cc3)SC2=S)cc1`, the IC50 in [1] was 8.4 µM; in assay [2] it was 6.9 µM; in assay [11], 3.6 µM; in [4] it was 0.08 µM. Besides, the MIC with Bacteria [5] stood at 2 µg/mL; with Bacteria [6] it was 256 µg/mL; in the assay with Bacteria [7] it was 1 µg/mL; in the assay with Bacteria [8], 8 µg/mL.
